The source made the active and inactive calls. The calls are words filed in the database; no cut-off is given here.
What was measured:
[1] = target: T1, Lutropin-choriogonadotropic hormone receptor (Homo sapiens, UniProt P22888); assay: Agonist activity at human LH receptor expressed in CHO-K1 cells assessed as stimulation of luciferase activity by CRE-driven luciferase reporter gene assay; assay type: functional, cell-based
Method in brief: (§1)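 EC50 or IC50 values were fitted from concentration–effect curves. Data come from two independent experiments, each run in duplicate, with SD generally below 0.3.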

[2] = target: T1, Lutropin-choriogonadotropic hormone receptor; assay: Antagonist activity at human LH receptor expressed in CHO-K1 cells assessed as inhibition of LH-induced luciferase activity by CRE-driven luciferase reporter gene assay; assay type: functional, cell-based
[3] = target: T2, Follicle-stimulating hormone receptor (Homo sapiens) (UniProt P23945); assay: Agonist activity at human FSHR receptor expressed in CHO-K1 cells assessed as stimulation of luciferase activity at 10 uM by CRE-driven luciferase reporter gene assay relative to control; assay type: functional, cell-based
T2 sequence (whole entry): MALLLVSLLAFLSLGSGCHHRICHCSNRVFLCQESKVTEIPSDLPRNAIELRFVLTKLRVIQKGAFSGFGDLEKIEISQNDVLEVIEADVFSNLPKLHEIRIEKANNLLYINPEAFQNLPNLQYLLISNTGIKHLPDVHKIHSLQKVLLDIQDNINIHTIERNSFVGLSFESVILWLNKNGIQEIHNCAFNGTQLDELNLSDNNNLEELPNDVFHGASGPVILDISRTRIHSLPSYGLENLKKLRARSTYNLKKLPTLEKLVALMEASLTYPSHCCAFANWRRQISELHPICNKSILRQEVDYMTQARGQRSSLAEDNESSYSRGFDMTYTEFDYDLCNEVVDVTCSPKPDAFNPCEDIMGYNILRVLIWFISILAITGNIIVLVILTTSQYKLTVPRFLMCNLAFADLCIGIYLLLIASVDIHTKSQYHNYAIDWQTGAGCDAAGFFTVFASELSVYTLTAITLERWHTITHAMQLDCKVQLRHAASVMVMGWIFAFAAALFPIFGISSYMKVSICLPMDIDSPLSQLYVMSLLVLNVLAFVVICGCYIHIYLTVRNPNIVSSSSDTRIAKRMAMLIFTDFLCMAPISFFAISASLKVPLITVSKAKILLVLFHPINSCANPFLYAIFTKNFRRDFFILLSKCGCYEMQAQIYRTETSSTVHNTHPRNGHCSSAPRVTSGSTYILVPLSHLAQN

[4] = target: T3, Follicle-stimulating hormone receptor (Homo sapiens, UniProt P23945); assay: Antagonist activity at human FSHR receptor expressed in CHO-K1 cells assessed as inhibition of FSH-induced luciferase activity by CRE-driven luciferase reporter gene assay relative to control
T3 sequence (P23945 whole entry): T2 sequence (whole entry)

[5] = target: T3, Follicle-stimulating hormone receptor; assay: Agonist activity at human FSHR receptor expressed in CHO-K1 cells assessed as stimulation of luciferase activity by CRE-driven luciferase reporter gene assay; assay type: functional, cell-based; method in brief: as §1
[6] = target: T2, Follicle-stimulating hormone receptor (Homo sapiens); assay: Agonist activity at human FSHR receptor expressed in CHO-K1 cells assessed as stimulation of luciferase activity by CRE-driven luciferase reporter gene assay relative to control; assay type: functional, cell-based
[7] = target: T2, Follicle-stimulating hormone receptor (Homo sapiens); assay: Antagonist activity at human FSHR receptor expressed in CHO-K1 cells assessed as inhibition of FSH-induced luciferase activity at 10 uM by CRE-driven luciferase reporter gene assay relative to control

T1 sequence (P22888 whole entry): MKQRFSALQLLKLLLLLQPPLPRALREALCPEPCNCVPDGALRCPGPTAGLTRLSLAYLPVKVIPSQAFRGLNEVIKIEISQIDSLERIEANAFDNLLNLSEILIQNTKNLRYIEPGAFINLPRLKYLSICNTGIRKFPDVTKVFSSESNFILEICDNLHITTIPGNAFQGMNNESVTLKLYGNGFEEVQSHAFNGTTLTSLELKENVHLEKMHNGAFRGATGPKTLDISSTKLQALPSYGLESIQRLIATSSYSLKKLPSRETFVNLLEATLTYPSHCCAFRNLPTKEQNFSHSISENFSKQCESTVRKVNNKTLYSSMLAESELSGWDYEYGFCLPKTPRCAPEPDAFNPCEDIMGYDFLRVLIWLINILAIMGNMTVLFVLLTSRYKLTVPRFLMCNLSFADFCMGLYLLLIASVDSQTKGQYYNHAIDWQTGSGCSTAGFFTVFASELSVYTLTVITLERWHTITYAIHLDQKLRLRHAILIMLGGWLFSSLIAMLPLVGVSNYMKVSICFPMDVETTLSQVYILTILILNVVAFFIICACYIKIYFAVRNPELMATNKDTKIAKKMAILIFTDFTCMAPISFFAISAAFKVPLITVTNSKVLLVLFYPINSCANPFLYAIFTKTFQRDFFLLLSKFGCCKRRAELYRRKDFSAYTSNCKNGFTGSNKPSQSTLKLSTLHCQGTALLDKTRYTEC

Row | EC50 ([1]; read-out: EC50) [nM] | inhibition [2] | Emax [3] [%] | IC50 ([4]; cho-k1) | EC50 ([5]; read-out: EC50) [nM] | Emax [6] [%] | EC50 ([1]; cho-k1) | EC50 ([5]; cho-k1) | IC50 ([4]; read-out: IC50) [nM] | Imax [7] [%] | Structure (SMILES)
1 | 24 | inactive | 43 | Not Active |  |  |  |  |  |  | CSc1nc(-c2cccc(NCC(=O)NCc3cn(CCn4cc(COc5ccc([C@]6(C)CC(C)(C)N(C(C)=O)c7ccc(NC(=O)c8ccc(-c9ccccc9)cc8)cc76)cc5)nn4)nn3)c2)c2c(N)c(C(=O)NC(C)(C)C)sc2n1
2 | 5 | inactive |  | Not Active | 397 | 81 |  |  |  |  | CSc1nc(-c2cccc(NCC(=O)NCc3cn(CCOCCOCCN=[N+]=[N-])nn3)c2)c2c(N)c(C(=O)NC(C)(C)C)sc2n1
3 | 57 | inactive | 31 | Not Active |  |  |  |  |  |  | CSc1nc(-c2cccc(NCC(=O)NCc3cn(CCOCCOCCOCCn4cc(COc5ccc([C@]6(C)CC(C)(C)N(C(C)=O)c7ccc(NC(=O)c8ccc(-c9ccccc9)cc8)cc76)cc5)nn4)nn3)c2)c2c(N)c(C(=O)NC(C)(C)C)sc2n1
4 |  | inactive |  |  |  |  | Not Active | Not Active | 324 |  | CC(=O)N1c2ccc(NC(=O)c3ccc(-c4ccccc4)cc3)cc2[C@@](C)(c2ccc(OCc3cn(CCOCCOCCN=[N+]=[N-])nn3)cc2)CC1(C)C
5 | 61 | inactive |  |  |  |  |  | Not Active | 1660 | 65 | CSc1nc(-c2cccc(NCC(=O)NCc3cn(CCOCCOCCOCCn4cc(COc5ccc([C@@]6(C)CC(C)(C)N(C(C)=O)c7ccc(NC(=O)c8ccc(-c9ccccc9)cc8)cc76)cc5)nn4)nn3)c2)c2c(N)c(C(=O)NC(C)(C)C)sc2n1
6 | 80 | inactive | 44 | Not Active |  |  |  |  |  |  | CSc1nc(-c2cccc(NCC(=O)NCc3cn(CCOCCn4cc(COc5ccc([C@]6(C)CC(C)(C)N(C(C)=O)c7ccc(NC(=O)c8ccc(-c9ccccc9)cc8)cc76)cc5)nn4)nn3)c2)c2c(N)c(C(=O)NC(C)(C)C)sc2n1
7 | 10 | inactive |  |  |  |  |  | Not Active |  | 65 | CSc1nc(-c2cccc(NCC(=O)NCc3cn(CCn4cc(COc5ccc([C@@]6(C)CC(C)(C)N(C(C)=O)c7ccc(NC(=O)c8ccc(-c9ccccc9)cc8)cc76)cc5)nn4)nn3)c2)c2c(N)c(C(=O)NC(C)(C)C)sc2n1
8 | 55 | inactive |  |  |  |  |  | Not Active | 1020 | 72 | CSc1nc(-c2cccc(NCC(=O)NCc3cn(CCOCCOCCOCCOCCn4cc(COc5ccc([C@@]6(C)CC(C)(C)N(C(C)=O)c7ccc(NC(=O)c8ccc(-c9ccccc9)cc8)cc76)cc5)nn4)nn3)c2)c2c(N)c(C(=O)NC(C)(C)C)sc2n1
9 |  | inactive |  |  |  |  | Not Active | Not Active | 39 |  | C#CCOc1ccc([C@@]2(C)CC(C)(C)N(C(C)=O)c3ccc(NC(=O)c4ccc(-c5ccccc5)cc4)cc32)cc1
10 | 43 | inactive |  |  |  |  |  | Not Active | 920 | 73 | CSc1nc(-c2cccc(NCC(=O)NCc3cn(CCOCCOCCn4cc(COc5ccc([C@@]6(C)CC(C)(C)N(C(C)=O)c7ccc(NC(=O)c8ccc(-c9ccccc9)cc8)cc76)cc5)nn4)nn3)c2)c2c(N)c(C(=O)NC(C)(C)C)sc2n1
11 | 27 | inactive |  |  |  |  |  | Not Active |  | 75 | CSc1nc(-c2cccc(NCC(=O)NCc3cn(CCOCCn4cc(COc5ccc([C@@]6(C)CC(C)(C)N(C(C)=O)c7ccc(NC(=O)c8ccc(-c9ccccc9)cc8)cc76)cc5)nn4)nn3)c2)c2c(N)c(C(=O)NC(C)(C)C)sc2n1
12 | 75 | inactive | 18 | Not Active |  |  |  |  |  |  | CSc1nc(-c2cccc(NCC(=O)NCc3cn(CCOCCOCCn4cc(COc5ccc([C@]6(C)CC(C)(C)N(C(C)=O)c7ccc(NC(=O)c8ccc(-c9ccccc9)cc8)cc76)cc5)nn4)nn3)c2)c2c(N)c(C(=O)NC(C)(C)C)sc2n1
13 | 1 | inactive |  | Not Active | 126 | 78 |  |  |  |  | C#CCNC(=O)CNc1cccc(-c2nc(SC)nc3sc(C(=O)NC(C)(C)C)c(N)c23)c1
14 | 39 | inactive | 39 | Not Active |  |  |  |  |  |  | CSc1nc(-c2cccc(NCC(=O)NCc3cn(CCOCCOCCOCCOCCn4cc(COc5ccc([C@]6(C)CC(C)(C)N(C(C)=O)c7ccc(NC(=O)c8ccc(-c9ccccc9)cc8)cc76)cc5)nn4)nn3)c2)c2c(N)c(C(=O)NC(C)(C)C)sc2n1
